Screening results as filed in PubChem BioAssay.
In the library only some 5.8% were active in any assay of this set; here they are far more common.
Pf Dd2 growth: blocks growth of Plasmodium falciparum Dd2 parasites; hit rate 2.3% among 94,000; P. falciparum Dd2 growth, SYBR Green, 72 h; active compounds read low; AID 1159554; activity change, % at 10 µM; in the data active = activity change below about -80%; inconclusive = no clear call, values can overlap the other calls
T cruzi growth-1: inhibitors of T. cruzi proliferation; AID 624255; T. cruzi beta-gal in NIH3T3, GalScreen luminescence, 90 h; inhibition, % at 8.34 µM; hit rate 5.9% among 77,000;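 active = mean inhibition above about 93%, with at least 55% of replicates each passing it, limit read from the data, passing the limit was not always enough; inconclusive = only one of those two conditions holds; inactive = neither condition holds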
IDH1 R132H inh: inhibitors of human IDH1 R132H | AID 624101 | inhibition, % at 10 µM | hit rate 0.18% among 70,000 | IDH1 R132H reductase, diaphorase/resazurin fluorescence, 60 min; in the data active = inhibition above about 34%; inconclusive = no clear call, values can overlap the other calls; inactive = below about 11%;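 note: 0% = DMSO and 100% = no enzyme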
Target sequence (O75874 whole entry R132H): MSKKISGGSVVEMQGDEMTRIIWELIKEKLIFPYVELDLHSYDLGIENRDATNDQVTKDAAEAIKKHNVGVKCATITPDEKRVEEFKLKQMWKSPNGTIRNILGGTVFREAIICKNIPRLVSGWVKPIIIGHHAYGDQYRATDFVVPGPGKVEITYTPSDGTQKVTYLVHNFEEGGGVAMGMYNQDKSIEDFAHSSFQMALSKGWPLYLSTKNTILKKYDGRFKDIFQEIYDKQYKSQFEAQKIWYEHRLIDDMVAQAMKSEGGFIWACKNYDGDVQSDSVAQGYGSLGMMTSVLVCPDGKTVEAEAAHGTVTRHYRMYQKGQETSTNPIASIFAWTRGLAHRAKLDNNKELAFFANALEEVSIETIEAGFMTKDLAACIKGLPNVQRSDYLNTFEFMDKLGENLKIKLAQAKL
KDM4C inh: blocks human GASC-1 (KDM4C) demethylase activity; hit rate 0.15% among 96,000; Q9H3R0; inhibition, % at 12.5 µM; GST-KDM4C 2-372, H3K9me3 peptide, LANCE TR-FRET;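 active = mean replicate inhibition above about 25%, with at least 55% of replicates also reaching it, limit read from the data, passing the limit was not always enough; inconclusive = only one of those two conditions met; inactive = neither condition met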
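Material: GST-tagged GASC-1 (JMJD2C) catalytic fragment, aa 2-372 / Quantity: enzyme final amount 10 nM / Medium: HEPES buffer, pH 7.5, plus ascorbate / Doses: one test concentration per compound / Incubation: 30 min reaction, 60 min detection, RT / Measured by: LANCE TR-FRET / Read-out: inhibition from TR-FRET ratio decrease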
T cruzi growth-2: blocks T. cruzi growth in NIH3T3 host cells. T. cruzi beta-gal in NIH3T3, GalScreen luminescence, 90 h. shares compounds with T cruzi growth-1. hit rate 72% among 5,600. inhibition, % at 8.35 µM;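 active = mean replicate inhibition above about 95% and at least 55% of replicates individually reaching it, limit read from the data; inconclusive = only one of the two criteria is met; inactive = neither criterion is met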
T cruzi growth-3: blocks T. cruzi growth in NIH3T3 host cells; shares compounds with T cruzi growth-1; inhibition, % at 2.09 µM; T. cruzi beta-gal in NIH3T3, GalScreen luminescence, 90 h; hit rate 21% among 5,600;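 active = mean inhibition above about 95%, with at least 55% of replicates also reaching it, limit read from the data; inconclusive = meets just one of the two conditions; inactive = meets neither condition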;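 note: plate controls were neutral control median for no effect and positive control median for full effect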
NIH3T3 tox: kills mouse NIH/3T3 fibroblasts; shares compounds with T cruzi growth-1; NIH/3T3 viability, CellTiter-Glo ATP luminescence, 90 h; cytotoxicity (signal decrease), % at 8.35 µM; hit rate 14% among 5,600; AID 651742;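 active = mean signal decrease across replicates above about 35% based on untreated-well scatter, with enough replicates individually passing, limit read from the data; inconclusive = no rule stated though some were filed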;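 note: 0% = median of neutral control wells and 100% = median of positive control wells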
NIH3T3 tox 2: kills mouse NIH/3T3 fibroblasts. shares compounds with T cruzi growth-1. NIH/3T3 viability, CellTiter-Glo ATP luminescence, 90 h. inhibition, % at 24.9 µM. hit rate 56% among 5,600. AID 651744;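 active = mean loss of cell viability signal at or above a set limit, and enough replicates individually reaching it; inconclusive = meets only the mean limit or only the replicate share; inactive = meets neither condition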;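 note: 0% = median of neutral control wells and 100% = median of positive control wells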
* hit, by the source's call; ? = inconclusive; . = not tested or not shown.

SMILES	Pf Dd2 growth	T cruzi growth-1	IDH1 R132H inh	KDM4C inh	T cruzi growth-2	T cruzi growth-3	NIH3T3 tox	NIH3T3 tox 2
C[C@@H]1CN([C@H](C)CO)C(=O)c2cc(NC(=O)C3CCCCC3)ccc2O[C@@H](C)CCCCO[C@H]1CN(C)S(=O)(=O)c1ccc(Cl)cc1	-83*	102*	.	1	106*	62	17	70*
C[C@@H]1CN([C@H](C)CO)C(=O)c2cc(NC(=O)Nc3ccc(F)cc3)ccc2O[C@@H](C)CCCCO[C@H]1CN(C)Cc1ccc2c(c1)OCO2	-71	87	2	-3	.	.	.	.
C[C@H](CO)N1C[C@H](C)[C@H](CN(C)S(C)(=O)=O)Oc2ncc(C#Cc3ccccc3)cc2C1=O	1	.	0	0	.	.	.	.
COc1cccc(NC(=O)N(C)C[C@@H]2Oc3cc(C#Cc4ccccc4)ccc3S(=O)(=O)N([C@H](C)CO)C[C@@H]2C)c1	-90*	86*	.	.	104*	?	32	22
C[C@@H]1CN([C@@H](C)CO)S(=O)(=O)c2ccc(C3=CCCCC3)cc2O[C@@H]1CN(C)S(C)(=O)=O	57	59	0	1	.	.	.	.
COc1ccc2c3c([nH]c2c1)[C@@H](CO)N(C(=O)c1ccncc1)CC31CN(C(=O)Nc2cccc(F)c2)C1	26	.	.	-1	.	.	.	.
Cc1ccc(S(=O)(=O)Nc2ccc3c(c2)CC(=O)N([C@H](C)CO)C[C@@H](C)[C@H](CN(C)Cc2ccc(C(=O)Nc4ccccc4N)cc2)O3)cc1	-64	63	.	0	.	.	.	.
O=C(c1ccncc1)N1CCCCN2[C@H](C1)[C@@H](c1ccc(-c3ccccc3)cc1)[C@@H]2CO	36	9	.	-1	.	.	.	.
O=C1CN(Cc2ccc(F)cc2)C[C@H]2[C@H](c3ccc(-c4ccccc4F)cc3)[C@H](CO)N12	3	.	.	0	.	.	.	.
COc1ccccc1-c1ccc([C@@H]2[C@@H](C#N)N(C(=O)C3CCOCC3)[C@H]2CO)cc1	33	-17	.	-1	.	.	.	.
O=C(Nc1cccc(F)c1)N1CCCCN2[C@@H](CO)[C@H](c3ccc(C#Cc4cccnc4)cc3)[C@@H]2C1	-76	103*	.	-1	103*	79	26	101*
C[C@H]1CN([C@@H](C)CO)C(=O)c2cccc(NC(=O)NC3CCCCC3)c2O[C@H]1CN(C)C(=O)Nc1ccccc1	1	.	0	0	.	.	.	.
CO[C@H]1CN(C)C(=O)c2cc(NS(=O)(=O)c3ccccc3)ccc2OC[C@H](C)N(Cc2ccccn2)C[C@@H]1C	-8	14	0	1	.	.	.	.
Cc1cc(C(=O)Nc2cccc3c2O[C@@H](CN(C)Cc2ccc(C(=O)Nc4ccccc4N)cc2)[C@@H](C)CN([C@H](C)CO)C3=O)n(C)n1	-85*	106*	.	-2	104*	98*	-7	-8
C[C@H]1CN([C@@H](C)CO)C(=O)c2cc(C#Cc3ccccc3)cnc2O[C@@H]1CN(C)CC1CCOCC1	-2	14	-1	1	.	.	.	.
CC(C)CC#Cc1cnc2c(c1)C(=O)N([C@H](C)CO)C[C@@H](C)[C@H](CN(C)C(=O)CC1CC1)O2	-26	.	0	0	.	.	.	.
C[C@H](CO)N1C[C@H](C)[C@@H](CN(C)C(=O)Nc2ccc3c(c2)OCO3)Oc2cc(C3=CCCC3)ccc2S1(=O)=O	-47	114*	0	0	96*	45	-1	17
C[C@@H]1CN([C@H](C)CO)C(=O)c2cc(NC(=O)Nc3ccc(C(F)(F)F)cc3)ccc2O[C@@H](C)CCCCO[C@H]1CN(C)Cc1ccc2c(c1)OCO2	-57	?	6	0	?	103*	22	104*
O=C(Nc1ccc(F)cc1)N1CCCCN2[C@@H](CO)[C@@H](c3ccc(C#CC4CC4)cc3)[C@@H]2C1	-53	97*	.	1	98*	107*	119*	106*
C/C=C/c1ccc2c(c1)O[C@H](CN(C)Cc1ccccc1)[C@@H](C)CN([C@H](C)CO)S2(=O)=O	-26	86	-3	1	.	.	.	.
COc1ccc(S(=O)(=O)Nc2ccc3c(c2)C(=O)N([C@H](C)CO)C[C@@H](C)[C@@H](CN(C)S(=O)(=O)c2cccs2)OCCCC[C@H](C)O3)cc1	-68	100*	-12	0	90	15	-23	-17
